Data from ChEMBL document CHEMBL1138555, “N-acylated and N,N'-diacylated imidazolidine-2-thione derivatives and N,N'-diacylated tetrahydropyrimidine-2(1H)-thione analogues: synthesis and antiproliferative activity” (Eur J Med Chem, 2009).

Experiments:
Type in all cases: functional
Malme-3M = assay: Growth inhibition of human MALME-3M cells after 48 hrs by sulforhodamine B assay
Method in brief: (§1)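 NCI screen panel. Five 10-fold concentrations from 10^-4 to 10^-8 M. Exposure for the last 48 h of a 72 h incubation. Growth estimated by sulforhodamine B protein assay. GI50 is the concentration giving 50% growth inhibition. Where that level was not reached or was exceeded, the value is given as above or below the highest or lowest concentration tested.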

M14 = assay: Growth inhibition of human M14 cells after 48 hrs by sulforhodamine B assay; settings: M14, 48 h; method in brief: as §1
SK-MEL-2 = assay: Growth inhibition of human SK-MEL-2 cells after 48 hrs by sulforhodamine B assay; settings: SK-MEL-2, 48 h; method in brief: as §1
SK-MEL-28 = assay: Growth inhibition of human SK-MEL-28 cells after 48 hrs by sulforhodamine B assay; settings: SK-MEL-28, 48 h; method in brief: as §1
SK-MEL-5 = assay: Growth inhibition of human SK-MEL-5 cells after 48 hrs by sulforhodamine B assay; settings: SK-MEL-5, 48 h; method in brief: as §1
UACC-257 = assay: Growth inhibition of human UACC257 cells after 48 hrs by sulforhodamine B assay; settings: UACC-257, 48 h
Method in brief: (§2)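 NCI in vitro panel screen. Compounds tested at five 10-fold dilutions, 10^-4 to 10^-8 M. Cells in 96-well plates were exposed for the last 48 h of a 72 h incubation. Viability/growth was read by sulforhodamine B protein assay. GI50 is the concentration giving 50% growth inhibition. Values beyond the tested range are reported as greater or less than the maximum or minimum concentration.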

UACC-62 = assay: Growth inhibition of human UACC62 cells after 48 hrs by sulforhodamine B assay; settings: UACC-62, 48 h; method in brief: as §2
IGROV-1 = assay: Growth inhibition of human IGROV1 cells after 48 hrs by sulforhodamine B assay; settings: IGROV-1, 48 h; method in brief: as §1
OVCAR-3 = assay: Growth inhibition of human OVCAR-3 cells after 48 hrs by sulforhodamine B assay; settings: OVCAR-3, 48 h; method in brief: as §1
OVCAR-4 = assay: Growth inhibition of human OVCAR4 cells after 48 hrs by sulforhodamine B assay; settings: OVCAR-4, 48 h; method in brief: as §1
OVCAR-8 = assay: Growth inhibition of human OVCAR8 cells after 48 hrs by sulforhodamine B assay; settings: OVCAR-8, 48 h; method in brief: as §1
SK-OV-3 = assay: Growth inhibition of human SKOV3 cells after 48 hrs by sulforhodamine B assay; settings: SK-OV-3, 48 h; method in brief: as §1
786-0 = assay: Growth inhibition of human 786-0 cells after 48 hrs by sulforhodamine B assay; settings: 786-0, 48 h; method in brief: as §1
ACHN = assay: Growth inhibition of human ACHN cells after 48 hrs by sulforhodamine B assay; method in brief: as §1
CAKI-1 = assay: Growth inhibition of human Caki1 cells after 48 hrs by sulforhodamine B assay; settings: CAKI-1, 48 h; method in brief: as §1
RXF 393 = assay: Growth inhibition of human RXF393 cells after 48 hrs by sulforhodamine B assay; settings: RXF 393, 48 h; method in brief: as §1
SN12C = assay: Growth inhibition of human SN12C cells after 48 hrs by sulforhodamine B assay; method in brief: as §2
TK-10 = assay: Growth inhibition of human TK10 cells after 48 hrs by sulforhodamine B assay; settings: TK-10, 48 h; method in brief: as §2
UO-31 = assay: Growth inhibition of human UO31 cells after 48 hrs by sulforhodamine B assay; settings: UO-31, 48 h; method in brief: as §2
PC-3 = assay: Growth inhibition of human PC3 cells after 48 hrs by sulforhodamine B assay; settings: PC-3, 48 h; method in brief: as §1
DU-145 = assay: Growth inhibition of human DU145 cells after 48 hrs by sulforhodamine B assay; settings: DU-145, 48 h; method in brief: as §1
MCF7 = assay: Growth inhibition of human MCF7 cells after 48 hrs by sulforhodamine B assay; settings: MCF7, 48 h; method in brief: as §1
NCI/ADR-RES = assay: Growth inhibition of human NCI/ADR-RES cells after 48 hrs by sulforhodamine B assay; method in brief: as §1
MDA-MB-231 = assay: Growth inhibition of human MDA-MB-231 cells after 48 hrs by sulforhodamine B assay; settings: MDA-MB-231, 48 h; method in brief: as §1
MDA-MB-435 = assay: Growth inhibition of human MDA-MB-435 cells after 48 hrs by sulforhodamine B assay; settings: MDA-MB-435, 48 h; method in brief: as §1
BT-549 = assay: Growth inhibition of human BT549 cells after 48 hrs by sulforhodamine B assay; settings: BT-549, 48 h; method in brief: as §1

## N#C/C(=C\N1CCN(C(=O)c2ccco2)C1=S)C(=O)Nc1ccc(Cl)cc1
Malme-3M
  GI50: 21.4 µM
M14
  GI50: 14.2 µM
SK-MEL-2
  GI50: 16.7 µM
SK-MEL-28
  GI50: 18.7 µM
SK-MEL-5
  GI50: 11.2 µM
UACC-257
  GI50: 16.5 µM
UACC-62
  GI50: 16.9 µM
IGROV-1
  GI50: 25.3 µM
OVCAR-3
  GI50: 15.5 µM
OVCAR-4
  GI50: 25.2 µM
OVCAR-8
  GI50: 20.6 µM
SK-OV-3
  GI50: 41.2 µM
786-0
  GI50: 17.4 µM
ACHN
  GI50: 15.3 µM
CAKI-1
  GI50: 13.2 µM
RXF 393
  GI50: 13.1 µM
SN12C
  GI50: 11.8 µM
TK-10
  GI50: 19.4 µM
UO-31
  GI50: 12 µM
PC-3
  GI50: 18.9 µM
DU-145
  GI50: 15.9 µM
MCF7
  GI50: 21 µM
NCI/ADR-RES
  GI50: 28.1 µM
MDA-MB-231
  GI50: 18.4 µM
MDA-MB-435
  GI50: 15.2 µM
BT-549
  GI50: 8.6 µM
